Data reported in ChEMBL document CHEMBL2311431, “Synthesis and biological evaluation of some 5-arylidene-2-(1,3-thiazol-2-ylimino)-1,3-thiazolidin-4-ones as dual anti-inflammatory/antimicrobial agents” (Bioorg Med Chem, 2013).
Converted amounts (≈) assume the structure as drawn.

How the values were obtained:
[1] = tested on: Escherichia coli; assay: Antibacterial activity against Escherichia coli ATCC 35210 after 24 hr by microdilution test; assay type: functional; settings: ATCC 35210, 24 h
How it was run: (§1)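 Broth microdilution in LB medium, about 1.0×10^4 cfu per well; compounds from 1 mg/ml stocks in 5% DMSO. Incubated 24 h. MIC is the lowest concentration with no visible growth under a binocular microscope. Run in duplicate, repeated three times.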

[2] = tested on: Aspergillus fumigatus; assay: Fungicidal activity against Aspergillus fumigatus after 72 hrs by serial subcultivation method; assay type: functional
[3] = tested on: Talaromyces funiculosus; assay: Fungicidal activity against Penicillium funiculosum ATCC 36839 after 72 hrs by serial subcultivation method; assay type: functional; settings: ATCC 36839, 72 h
[4] = tested on: Staphylococcus aureus; assay: Antibacterial activity against Staphylococcus aureus ATCC 6538 after 24 hr by microdilution test; assay type: functional; settings: ATCC 6538, 24 h; how it was run: as §1
[5] = tested on: Pseudomonas aeruginosa; assay: Antibacterial activity against Pseudomonas aeruginosa ATCC 27853 after 24 hr by microdilution test; assay type: functional; settings: ATCC 27853, 24 h; how it was run: as §1
[6] = tested on: Mus musculus; assay: Acute toxicity in AKR mouse up to 0.5 mmol/kg, ip; assay type: organism-based; settings: in vivo
[7] = tested on: Aspergillus niger; assay: Fungicidal activity against Aspergillus niger ATCC 6275 after 72 hrs by serial subcultivation method; assay type: functional; settings: ATCC 6275, 72 h
[8] = tested on: Trichoderma viride; assay: Fungicidal activity against Trichoderma viride IAM 5061 after 72 hrs by serial subcultivation method; assay type: functional; settings: IAM 5061, 72 h
[9] = (§2) Inhibition of soybean lipoxygenase assessed as inhibition of sodium linolate conversion to 13-hydroperoxylinoleic acid after 4 mins by spectrophotometry; parameters: species or system Glycine max; settings: read-out: IC50
[10] = tested on: Glycine max; assay: as §2
[11] = tested on: Micrococcus flavus; assay: Bactericidal activity against Micrococcus flavus ATCC 10240 after 72 hrs by serial subcultivation method; assay type: functional; settings: ATCC 10240, 72 h
[12] = tested on: Micrococcus flavus; assay: Antibacterial activity against Micrococcus flavus ATCC 10240 after 24 hr by microdilution test; assay type: functional; settings: ATCC 10240, 24 h; how it was run: as §1
[13] = tested on: Talaromyces funiculosus; assay: Antifungal activity against Penicillium funiculosum ATCC 36839 after 72 hrs by serial dilution technique; assay type: functional; settings: ATCC 36839, 72 h
How it was run: (§3)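 Serial dilution in malt broth; compounds from 1 mg/ml stocks in 5% DMSO; 72 h at 28 °C. MIC is the lowest concentration with no visible growth under a binocular microscope. Run in duplicate, repeated three times.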

[14] = tested on: Mus musculus; assay: Antiinflammatory activity in AKR mouse assessed as inhibition of carrageenan-induced paw edema at 0.01 mmol/kg, ip measured after 3.5 hrs of carrageenan-challenge; assay type: functional
How it was run: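 AKR mice of both sexes (pregnant females excluded), 6-10 per group, fasted during the experiment. Edema induced by intradermal 0.05 mL of 2% carrageenin into the right hind paw. Compound given at 0.01 mmol/kg ip, suspended in water with Tween-80, at the same time as carrageenin.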

[15] = tested on: Escherichia coli; assay: Bactericidal activity against Escherichia coli ATCC 35210 after 72 hrs by serial subcultivation method; assay type: functional; settings: ATCC 35210, 72 h
[16] = tested on: Staphylococcus aureus; assay: Bactericidal activity against Staphylococcus aureus ATCC 6538 after 72 hrs by serial subcultivation method; assay type: functional; settings: ATCC 6538, 72 h
[17] = tested on: Aspergillus flavus; assay: Antifungal activity against Aspergillus flavus ATCC 9643 after 72 hrs by serial dilution technique; assay type: functional; settings: ATCC 9643, 72 h; how it was run: as §3
[18] = tested on: Aspergillus niger; assay: Antifungal activity against Aspergillus niger ATCC 6275 after 72 hrs by serial dilution technique; assay type: functional; settings: ATCC 6275, 72 h; how it was run: as §3
[19] = tested on: Trichoderma viride; assay: Antifungal activity against Trichoderma viride IAM 5061 after 72 hrs by serial dilution technique; assay type: functional; settings: IAM 5061, 72 h; how it was run: as §3
[20] = tested on: Aspergillus flavus; assay: Fungicidal activity against Aspergillus flavus ATCC 9643 after 72 hrs by serial subcultivation method; assay type: functional; settings: ATCC 9643, 72 h
[21] = tested on: Listeria monocytogenes; assay: Bactericidal activity against Listeria monocytogenes NCTC 7973 after 72 hrs by serial subcultivation method; assay type: functional; settings: NCTC 7973, 72 h
[22] = tested on: Pseudomonas aeruginosa; assay: Bactericidal activity against Pseudomonas aeruginosa ATCC 27853 after 72 hrs by serial subcultivation method; assay type: functional; settings: ATCC 27853, 72 h
[23] = tested on: Penicillium ochrochloron; assay: Fungicidal activity against Penicillium ochrochloron ATCC 9112 after 72 hrs by serial subcultivation method; assay type: functional; settings: ATCC 9112, 72 h
[24] = tested on: Bacillus cereus; assay: Bactericidal activity against Bacillus cereus clinical isolate after 72 hrs by serial subcultivation method; assay type: functional
[25] = tested on: Penicillium ochrochloron; assay: Antifungal activity against Penicillium ochrochloron ATCC 9112 after 72 hrs by serial dilution technique; assay type: functional; settings: ATCC 9112, 72 h; how it was run: as §3
[26] = tested on: Bacillus cereus; assay: Antibacterial activity against Bacillus cereus clinical isolate after 24 hr by microdilution test; assay type: functional; how it was run: as §1
[27] = tested on: Aspergillus fumigatus; assay: Antifungal activity against Aspergillus fumigatus after 72 hrs by serial dilution technique; assay type: functional; how it was run: as §3
[28] = biological target: T1, Prostaglandin G/H synthase 1 (Ovis aries) (UniProt P05979); assay: Inhibition of ovine COX1 assessed as inhibition of PGF2a production by enzyme immunoassay; parameters: concentration or dose not given beside the values; settings: concentration not given here
T1 sequence (whole entry): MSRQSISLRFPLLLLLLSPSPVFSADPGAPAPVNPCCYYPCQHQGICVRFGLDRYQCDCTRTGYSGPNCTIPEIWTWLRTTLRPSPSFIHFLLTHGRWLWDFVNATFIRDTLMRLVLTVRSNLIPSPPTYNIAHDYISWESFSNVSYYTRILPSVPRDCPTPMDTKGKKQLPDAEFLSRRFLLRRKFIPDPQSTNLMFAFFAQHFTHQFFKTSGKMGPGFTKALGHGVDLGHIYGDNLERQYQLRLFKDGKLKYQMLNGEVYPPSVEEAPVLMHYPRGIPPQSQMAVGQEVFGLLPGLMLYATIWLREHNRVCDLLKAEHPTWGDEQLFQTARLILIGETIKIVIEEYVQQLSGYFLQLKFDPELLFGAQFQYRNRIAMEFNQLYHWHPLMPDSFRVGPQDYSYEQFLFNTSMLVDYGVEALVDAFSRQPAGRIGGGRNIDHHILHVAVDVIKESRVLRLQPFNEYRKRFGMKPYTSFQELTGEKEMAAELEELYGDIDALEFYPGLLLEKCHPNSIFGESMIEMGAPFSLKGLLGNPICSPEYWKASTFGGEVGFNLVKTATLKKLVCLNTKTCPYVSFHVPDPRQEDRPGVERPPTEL
How it was run: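 Ovine COX-1 from a commercial screening kit, tested with 0.1 µM arachidonic acid, which is below the saturating level. COX-derived PGH2 is reduced by SnCl2 to PGF2a, quantified by enzyme immunoassay with a broad prostaglandin antibody. At least triplicate.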

[29] = tested on: Listeria monocytogenes; assay: Antibacterial activity against Listeria monocytogenes NCTC 7973 after 24 hr by microdilution test; assay type: functional; settings: NCTC 7973, 24 h; how it was run: as §1

| Compound | MIC [1] | MFC [2] | MFC [3] | MIC [4] | MIC [5] | Activity [6] | MFC [7] | MFC [8] | IC50 [9] | inhibition [10] | MBC [11] | MIC [12] | MIC [13] | inhibition in vivo at 10 µmol/kg [14] | MBC [15] | MBC [16] | MIC [17] | MIC [18] | MIC [19] | MFC [20] | other results |
| --- | --- | --- | --- | --- | --- | --- | --- | --- | --- | --- | --- | --- | --- | --- | --- | --- | --- | --- | --- | --- | --- |
| O=C1N/C(=N\c2nccs2)S/C1=C\c1cccc(Br)c1 | 14.6 µM (≈ 5.35 µg/mL) | 25.6 µM (≈ 9.38 µg/mL) | 22 µM (≈ 8.06 µg/mL) | 7.3 µM (≈ 2.67 µg/mL) | 14.6 µM (≈ 5.35 µg/mL) | Non-toxic | 25.6 µM (≈ 9.38 µg/mL) | 22 µM (≈ 8.06 µg/mL) | > 150 µM | 34% | 25.6 µM (≈ 9.38 µg/mL) | 18.3 µM (≈ 6.7 µg/mL) | 18 µM (≈ 6.59 µg/mL) | 42.7% | 25.6 µM (≈ 9.38 µg/mL) | 14.4 µM (≈ 5.27 µg/mL) | 22 µM (≈ 8.06 µg/mL) | 18 µM (≈ 6.59 µg/mL) | 18 µM (≈ 6.59 µg/mL) | 25.6 µM (≈ 9.38 µg/mL) | MBC [21]: 18.3 µM (≈ 6.7 µg/mL); MBC [22]: 25.6 µM (≈ 9.38 µg/mL); MFC [23]: 22 µM (≈ 8.06 µg/mL); MBC [24]: 29.2 µM (≈ 10.7 µg/mL); MIC [25]: 18 µM (≈ 6.59 µg/mL); MIC [26]: 25.6 µM (≈ 9.38 µg/mL); MIC [27]: 18 µM (≈ 6.59 µg/mL); inhibition [28]: 2%; MIC [29]: 14.4 µM (≈ 5.27 µg/mL) |
| O=C1N/C(=N\c2nccs2)S/C1=C\c1cccc(F)c1 | 32.7 µM (≈ 9.99 µg/mL) | 49.1 µM (≈ 15 µg/mL) | 65.4 µM (≈ 20 µg/mL) | 32.7 µM (≈ 9.99 µg/mL) | 24.6 µM (≈ 7.51 µg/mL) | Non-toxic | 65.4 µM (≈ 20 µg/mL) | 65.4 µM (≈ 20 µg/mL) | 90 µM | 72% | 81.9 µM (≈ 25 µg/mL) | 65.4 µM (≈ 20 µg/mL) | 32.7 µM (≈ 9.99 µg/mL) | 56.6% | 65.4 µM (≈ 20 µg/mL) | 65.4 µM (≈ 20 µg/mL) | 32.7 µM (≈ 9.99 µg/mL) | 32.7 µM (≈ 9.99 µg/mL) | 32.7 µM (≈ 9.99 µg/mL) | 65.4 µM (≈ 20 µg/mL) | MBC [21]: 98.2 µM (≈ 30 µg/mL); MBC [22]: 32.7 µM (≈ 9.99 µg/mL); MFC [23]: 65.4 µM (≈ 20 µg/mL); MBC [24]: 32.7 µM (≈ 9.99 µg/mL); MIC [25]: 32.7 µM (≈ 9.99 µg/mL); MIC [26]: 24.6 µM (≈ 7.51 µg/mL); MIC [27]: 32.7 µM (≈ 9.99 µg/mL); inhibition [28]: 42%; MIC [29]: 81.9 µM (≈ 25 µg/mL) |
